Reference: PubChem BioAssay AID1665 (Sanford-Burnham Center for Chemical Genomics, 2009)
The campaign covered roughly 190,000 compounds. About 590 (0.31%) were called active.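 Rule for the calls: active = nuclear translocation activity above 50% at 5 µM, with a well cell count of 50 or more; inconclusive = wells under 50 cells across six images, flagged as toxic; inactive = the rest.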 This excerpt belongs to a sample that is enriched for actives.

Assay: modulators of beta-catenin nuclear translocation, primary screen, imaging, HeLa cells, immunofluorescence, high-content (AID 1665);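 for nuclear translocation activity: per-cell ratio of nuclear to cytoplasmic median beta-catenin stain intensity; plate controls were DMSO negative control for no effect and GSK-3 inhibitor IX positive control for full effect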
Conditions: at 5 µM; cell count: measured here: cell count, cytotoxicity flag; nuclear translocation activity: stronger effect = higher value
In short: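 Test system: human HeLa cells, native beta-catenin. Compound dosing: 5 µM primary single dose, 0.1% DMSO, 0.02–20 µM confirmation series. Incubation: compound exposure 24 h at 37°C. Detection: beta-catenin immunostaining with DAPI counterstain, 20x imaging, 6 fields/well. Read-out basis: Nuclear/cytoplasmic beta-catenin signal ratio, % activation.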

SMILES | cell count [cells] | nuclear translocation activity
Cc1cc(=O)oc2cc(OCCC[n+]3ccccc3)ccc12 | 1370 | -1% (inactive)
Cc1cc(=O)[nH]c(N/N=C/c2ccc3c(c2)OCCO3)n1 | 1320 | -0.5% (inactive)
COc1ccc(Nc2nc(Cl)nc(NCc3ccco3)n2)cc1 | 1380 | 3% (inactive)
Nc1nc(SC23CC4CC(CC(C4)C2)C3)ns1 | 1340 | 0.7% (inactive)
Cc1ccc(N2NC(=O)/C(=C/C=C/c3ccco3)C2=O)cc1C | 1100 | 1.3% (inactive)
O=C(NNC(=S)NC1CC2CCC1C2)c1ccc(Cl)cc1 (configuration not stated) | 1150 | -1.4% (inactive)
COc1ccc(CCN2C(=O)N(c3ccc(OC)cc3)C(=O)C2CC(=O)Nc2ccc(OC)cc2)cc1 (configuration not stated) | 1360 | -0.8% (inactive)
N/C(=N\OC(=O)CCn1cccc(C(F)(F)F)c1=O)c1ccc(OC(F)(F)F)cc1 | 1280 | -1.4% (inactive)
Cc1ccc(-c2nc3ccccc3[nH]c2=O)cc1 | 1310 | 2.5% (inactive)
O=C(O)C(F)(F)C(NCc1ccccc1)c1ccccc1 (configuration not stated) | 1280 | 0% (inactive)
C/C(=N\NC(=O)c1cccnc1)c1ccc(-c2ccccc2)cc1 | 1160 | -0.7% (inactive)
COc1ccc(C2=NOC(C(=O)NCc3ccco3)C2)cc1OC (configuration not stated) | 701 | 166% (active)
CCC1=NN2C(=N)/C(=C/c3cc(C)n(-c4ccccc4)c3C)C(=O)N=C2S1 | 1350 | -0.8% (inactive)
Oc1ccc2ccccc2c1C=Nc1ccccc1 | 1230 | 1.3% (inactive)
Cc1ccc(C(=O)NNC(=O)c2cc3cc4ccccc4nc3s2)cc1 | 719 | 80.3% (active)
CCN1CCN(c2nc(Nc3cccc(F)c3)nc(N)c2[N+](=O)[O-])CC1 | 1210 | -1.4% (inactive)
C=CCOC(=O)C1=C(C)NC(SCC(=O)OCC)=C(C#N)C1c1ccc(C)cc1 (configuration not stated) | 1350 | 0.1% (inactive)
CCc1nc2sc(C(=O)O)c(N)c2c2c1CCCC2 | 1230 | 2.4% (inactive)
COc1cc2c(cc1OC)C(/C=C/c1ccco1)=NCC2 | 1310 | 2% (inactive)
CCOC(=O)C1CCN(c2c(Nc3cc(C)cc(C)c3)c(=O)c2=O)CC1 | 1340 | 0.9% (inactive)
Cc1ccc2[nH]c(=O)c(CC=C(Cl)Cl)c(C)c2c1 | 484 | -1.1% (inactive)

SMILES | cell count [cells] | nuclear translocation activity
O=C(NN1C(=O)C2CCCCC2C1=O)c1ccco1 (configuration not stated) | 1260 | 0.6% (inactive)
Cc1nnc2n1N=C(c1ccc3c(c1)NC(=O)CO3)CS2 | 1300 | -0.7% (inactive)
COC(=O)c1cn(C(=O)c2ccc(Cl)cc2)c2ccccc12 | 1100 | -1.4% (inactive)
COc1ccc(CCN2C(=O)CC(N3CCC(C(N)=O)CC3)C2=O)cc1OC (configuration not stated) | 1240 | 0.6% (inactive)
O=C(Nc1nnc(CCN2CCCCC2)s1)c1cccc(Cl)c1 | 1310 | 0.2% (inactive)
COc1c(N2CCN(C(=S)Nc3ccccc3F)C(C)C2)c(F)cc2c(=O)c(C(=O)O)cn(C3CC3)c12 (configuration not stated) | 1380 | 0.4% (inactive)
Cc1ccccc1N1CCN(CCCOc2ccc3c(C)cc(=O)oc3c2)CC1 | 1030 | 1.9% (inactive)
O=[N+]([O-])c1cccc2ncccc12 | 1340 | -0.4% (inactive)
COCCNC(=S)N1CCN(C)CC1 | 1380 | -0.3% (inactive)
NS(=O)(=O)c1ccc(NC2=CC(c3ccc(F)cc3)N(c3ccc(S(N)(=O)=O)cc3)C2=O)cc1 (configuration not stated) | 1320 | 0.9% (inactive)
CC[C@]1(O)CC2CN(CCc3c([nH]c4ccccc34)[C@@](C(=O)OC)(c3cc4c(cc3OC)N(C=O)[C@H]3[C@@](O)(C(=O)OC)[C@H](OC(C)=O)[C@]5(CC)C=CCN6CC[C@]43[C@@H]65)C2)C1 (some centres not stated) | 617 | 62.5% (active)
COc1cc(NC(=O)c2ccc(CNc3c(N4CCCC4)c(=O)c3=O)cc2)cc(OC)c1OC | 1340 | -0.2% (inactive)
CCCc1nnc(NC(=O)c2cc(OC)cc(OC)c2)s1 | 878 | -2.3% (inactive)
COc1ccc(-c2nn(C)c(=O)c3ccccc23)cc1CNC(=O)C1CCCCC1 | 1350 | 0.1% (inactive)
COc1ccc(C(=O)N/N=C2\CCS(=O)(=O)c3ccc(F)cc32)cc1OC | 1320 | 0.5% (inactive)
COc1ccc(CNC(=O)C(Cc2ccccc2)n2cccc2)cc1 (configuration not stated) | 1270 | -0.6% (inactive)
Cc1ccc2c(C)c(C(=O)N3CCC(N4CCC(C(=O)NC5CC5)CC4)CC3)oc2c1 | 1360 | 1.4% (inactive)
COC(=O)c1ccccc1N=Nc1c(C)[nH][nH]c1=O | 1310 | -1.6% (inactive)
CC(C)n1c(=S)[nH]c2cc(C(F)(F)F)ccc21 | 1090 | -0.8% (inactive)
COC(=O)c1c(C)oc(C)c1S(=O)(=O)Nc1ccc(C(C)C)cc1 | 1320 | -1.4% (inactive)
